Screening data as filed in PubChem.
HIF act = HIF pathway transcriptional activation. U2OS HRE-luciferase reporter, luminescence; normalized: DMSO 0%, desferrioxamine 100%. activation, % at 7.5 µM (by protocol). 300,000 compounds, 0.32% hits. AID 1910;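 active = mean activation of at least 10% of the iron chelator positive control signal, with at least half of replicates also reaching 10%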
PP5 primary = blocks human protein phosphatase 5 activity; P53041; purified PP5c, OMFP substrate fluorescence; inhibition, % at 6.7 µM; 320,000 compounds, 0.18% hits;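 active = inhibition above the campaign's mean inhibition across all tested compounds plus 3 SD, cut at about 9.5% in these data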;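 note: 0% = DMSO only and 100% = 100 µM cantharidin control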
NS3 helicase inh = HCV NS3 helicase inhibition. NS3 helicase DNA unwinding, Cy5 molecular beacon fluorescence. inhibition, % at 10.9 µM. 290,000 compounds, 0.56% hits. AID 1800;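 active = inhibition above the mean of all tested compounds plus 3 SD, set per campaign, cut at about 35% in these data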;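 note: 0% = DMSO wells and 100% = thioflavine S control wells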
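System: NS3 helicase fragment of HCV / Schedule: 1 h at 25 °C / Control set: DMSO alone as 0% and 110 µM thioflavine S as 100% / Reagent: Cy5/quencher beacon DNA duplex and ATP to start / Technique: Cy5 fluorescence / Replication: singlicate / Evaluation: % inhibition of end-to-start signal ratio versus controls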
DNA FID counter = fluorescent intercalator displacement, NS3 helicase counter-screen; 290,000 compounds, 0.17% hits; DNA fluorescent intercalator displacement, fluorescence; inhibition, % at 7.9 µM; AID 1845; in the data active = inhibition above about 37%;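 note: 0% = vehicle and 100% = reference compound; higher means more ethidium bromide displaced from hairpin DNA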
PP1 inh = blocks human PP1-alpha phosphatase, a PP5 counter-screen. inhibition, % at 6.7 µM. purified PP1alpha, OMFP fluorescence. 320,000 compounds, 0.9% hits;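 active = inhibition above the mean inhibition of all tested compounds plus 3 SD, computed separately for each screening campaign, cut at about 15% in these data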
Target sequence (P62136 whole entry, looked up): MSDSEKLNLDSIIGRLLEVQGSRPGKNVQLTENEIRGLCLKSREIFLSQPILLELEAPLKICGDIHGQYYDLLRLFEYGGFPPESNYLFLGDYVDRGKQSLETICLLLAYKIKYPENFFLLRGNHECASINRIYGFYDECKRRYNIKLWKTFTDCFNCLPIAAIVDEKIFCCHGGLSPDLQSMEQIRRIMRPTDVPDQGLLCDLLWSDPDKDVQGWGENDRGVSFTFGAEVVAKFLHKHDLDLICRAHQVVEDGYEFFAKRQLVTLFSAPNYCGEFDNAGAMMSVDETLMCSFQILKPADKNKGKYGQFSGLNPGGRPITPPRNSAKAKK
PP1 confirm = confirmation of human PP1 phosphatase inhibitors | purified PP1alpha, OMFP substrate fluorescence | inhibition, % at 6.7 µM | 1,900 compounds, 52% hits | AID 2358 | shares compounds with PP1 inh;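 active = mean PP1 inhibition above a set limit taken from the earlier primary screen, cut at about 15% in these data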
PP5 counter = counter-screen for PP1 inhibitors: human PP5 phosphatase inhibition | purified PP5c, OMFP fluorescence | shares compounds with PP1 inh | 1,900 compounds, 4% hits | inhibition, % at 6.7 µM;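 active = mean PP5 inhibition over triplicate wells above about 9.5% taken from the earlier PP1 screen, limit read from the data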
Active calls of the source: *. An excerpt weighted towards active compounds, which were near 1.9% of everything screened.

What do the screens show for `c1ccc(CNc2nc(-c3ccccn3)nc3ccccc23)cc1`?
HIF act: 1.3; PP5 primary: -0.3; NS3 helicase inh: -74.0; DNA FID counter: -8.9; PP1 inh: 39.2*; PP1 confirm: 40.3*; PP5 counter: 0.6

Results for CC(c1nnc(SCC(=O)c2c(N)n(C3CC3)c(=O)[nH]c2=O)n1-c1ccc(F)cc1)N(C)C (stereo not given) ?
PP5 primary: 2.4; PP1 inh: -2.3

Results for CCOC(=O)C(NC(=O)NC1CCCCC1)(c1ccccc1)C(F)(F)F (stereo not given) ?
HIF act: 0.1; PP5 primary: -0.7; NS3 helicase inh: 8.8; DNA FID counter: -2.3; PP1 inh: -1.2

How did COc1ccc(Cl)cc1/C=C/c1ccc2cccc(O)c2n1 do in these assays?
HIF act: 2.6; PP5 primary: 2.3; NS3 helicase inh: 26.6; DNA FID counter: -16.1; PP1 inh: 17.8*; PP1 confirm: 16.4*; PP5 counter: -2.6

How did CC(=O)c1ccc(OCc2cc(C(=O)N3CCCCC3c3cccnc3)no2)cc1 (stereo not given) do in these assays?
HIF act: 1.9; PP5 primary: 2.1; NS3 helicase inh: -3.0; DNA FID counter: -34.8; PP1 inh: -3.6

How did O=C1C(=O)N(c2cccc(Cl)c2)C(c2ccccc2[N+](=O)[O-])/C1=C(\O)c1ccccc1 (stereo not given) do in these assays?
HIF act: 0.3; PP5 primary: 2.1; NS3 helicase inh: 3.5; DNA FID counter: -1.9; PP1 inh: -183.7; PP1 confirm: 2.1; PP5 counter: -1.6

Results for c1ccc(-c2n[nH]c(-c3ccccn3)n2)nc1 ?
HIF act: 2.4; PP5 primary: 2.4; NS3 helicase inh: -6.5; DNA FID counter: -1.2; PP1 inh: 27.3*; PP1 confirm: 23.3*; PP5 counter: -6.1

What do the screens show for `CN1CCN(C(c2ccccn2)c2cc(Cl)c3cccnc3c2O)CC1` (stereo not given)?
HIF act: 6.8; PP5 primary: 9.3; NS3 helicase inh: 12.6; DNA FID counter: -5.9; PP1 inh: 72.3*; PP1 confirm: 58.6*; PP5 counter: 6.0

What do the screens show for `O=C(Cc1ccccc1)NCC(=O)OCC(=O)c1cccs1`?
HIF act: -0.2; PP5 primary: 0.4; NS3 helicase inh: 0.6; DNA FID counter: 3.3; PP1 inh: -8.3

What do the screens show for `Fc1cccc(Cl)c1CSc1ccc(-c2cccnc2)nn1`?
HIF act: 1.7; PP5 primary: 1.7; NS3 helicase inh: -0.8; DNA FID counter: -20.2; PP1 inh: 58.2*; PP1 confirm: -0.8; PP5 counter: -0.5

Results for O=C1NC(=O)N(Cc2ccccc2F)C1=O ?
HIF act: -0.3; PP5 primary: 0.1; NS3 helicase inh: 8.8; DNA FID counter: -1.4; PP1 inh: -1.3

How did O=C(CSc1nnc(-c2ccc(O)cc2)n1Cc1ccco1)c1cccs1 do in these assays?
HIF act: -0.2; PP5 primary: 3.5; NS3 helicase inh: 3.2; DNA FID counter: -12.5; PP1 inh: 29.7*; PP1 confirm: -6.6; PP5 counter: -7.5

What do the screens show for `COc1cccc(NC(=O)C(=O)N/N=C(\C)CC(=O)Nc2ccc(NC(C)=O)cc2)c1`?
HIF act: 2.5; PP5 primary: 0.4; NS3 helicase inh: -6.7; DNA FID counter: -29.4; PP1 inh: 0.8

How did CCc1ccccc1NC(=O)COc1ccc2c(=O)c(Oc3cc(C)ccc3C)coc2c1 do in these assays?
HIF act: -0.2; PP5 primary: -0.6; NS3 helicase inh: 1.5; DNA FID counter: -2.5; PP1 inh: -0.7

Results for Cc1ccc(C)c(CN2C(=O)C3CCCN3c3ccc(S(=O)(=O)N4CCOCC4)cc32)c1 (stereo not given) ?
HIF act: -0.4; PP5 primary: 2.8; NS3 helicase inh: 0.1; DNA FID counter: -13.9; PP1 inh: 22.1*; PP1 confirm: 22.2*; PP5 counter: -0.3

What do the screens show for `COc1ccc(S(=O)(=O)NCC(c2cccnc2)N2CCN(Cc3ccccc3)CC2)cc1C` (stereo not given)?
HIF act: -0.1; PP5 primary: 1.5; NS3 helicase inh: -46.6; DNA FID counter: 5.7; PP1 inh: -2.8

How did CCOc1ccc(N(CC(=O)Nc2ccc(C)c(Cl)c2)S(C)(=O)=O)cc1 do in these assays?
HIF act: 4.2; PP5 primary: 2.3; NS3 helicase inh: -23.6; DNA FID counter: -20.3; PP1 inh: 2.4

How did CCN(CC)CCN(C(=O)c1ccc2c(c1)CCCC2)c1nc2cc(OC)c(OC)cc2s1 do in these assays?
HIF act: 0.5; PP5 primary: 16.6*; NS3 helicase inh: -35.3; DNA FID counter: 33.3; PP1 inh: 24.4*; PP1 confirm: -3.1; PP5 counter: 1.6

Results for CCN(CC)S(=O)(=O)c1ccc(C(=O)Nc2nnc(NC(=S)Nc3ccccc3)s2)cc1 ?
HIF act: -0.6; PP5 primary: 3.8; NS3 helicase inh: -15.5; DNA FID counter: 0.7; PP1 inh: 42.7*; PP1 confirm: 28.9*; PP5 counter: 0.9

Results for CC1CCCCN1CC(=O)c1c(N)n(Cc2ccccc2)c(=O)n(C)c1=O (stereo not given) ?
PP5 primary: -0.3; NS3 helicase inh: -2.3; DNA FID counter: 5.5; PP1 inh: 0.4

What do the screens show for `COc1ccc(-c2cc3nc4ccccc4n3c(N)c2C#N)cc1`?
HIF act: 2.6; PP5 primary: -5.2; NS3 helicase inh: 3.5; DNA FID counter: -2.1; PP1 inh: 18.2*; PP1 confirm: 17.2*; PP5 counter: -3.5

What do the screens show for `COc1ccc(NC(=O)CSc2nc3nc(C)cc(C)c3c(=O)[nH]2)cc1`?
HIF act: -0.8; PP5 primary: 9.0; NS3 helicase inh: -3.6; DNA FID counter: -11.8; PP1 inh: 77.5*; PP1 confirm: -2.5; PP5 counter: -2.2

Results for COc1ccccc1/C=C/c1ccc2cccc(O)c2n1 ?
HIF act: 4.1; PP5 primary: 1.5; NS3 helicase inh: 15.9; DNA FID counter: -13.4; PP1 inh: 22.9*; PP1 confirm: 14.7; PP5 counter: -1.3

What do the screens show for `CCOC(=O)CNc1ccc(OC(F)(F)F)cc1`?
HIF act: 0.2; PP5 primary: 0.1; NS3 helicase inh: 0.2; DNA FID counter: -0.4; PP1 inh: -2.9

What do the screens show for `C=CCn1c(C)cc(C(=O)CSc2nnc(NC(C)C)s2)c1C`?
HIF act: 0.3; PP5 primary: 0.9; NS3 helicase inh: 4.2; DNA FID counter: -23.4; PP1 inh: -2.5

What do the screens show for `c1ccc(-c2nnc(-c3ccccn3)nc2NC2CCCCC2)cc1`?
HIF act: 472.3*; PP5 primary: 0.4; NS3 helicase inh: -13.2; DNA FID counter: -12.0; PP1 inh: 21.3*; PP1 confirm: 2.5; PP5 counter: -4.0

What do the screens show for `COC(=O)c1ccccc1NC(=O)CSc1nc(N)cc(=O)[nH]1`?
HIF act: -0.3; PP5 primary: 0.8; NS3 helicase inh: 5.8; DNA FID counter: 2.4; PP1 inh: 26.2*; PP1 confirm: -6.9; PP5 counter: -7.2

Results for COc1cccc(/C=N/Nc2ccc([N+](=O)[O-])cn2)c1O ?
HIF act: 49.9*; PP5 primary: 3.2; NS3 helicase inh: 12.8; DNA FID counter: -12.6; PP1 inh: 34.1*; PP1 confirm: 24.1*; PP5 counter: -0.9
